Results published in ChEMBL document CHEMBL1121898, “Potential antiestrogens. Synthesis and evaluation of mammary tumor inhibiting activity of 1,2-dialkyl-1,2-bis(3'-hydroxyphenyl)ethanes” (1981).
Several values for one entry are separate records, joined by “and”; a condition that tells them apart may be missing. Equal values may be shown once. Activity calls are given as the source filed them. The rule behind the calls is not given here.

Columns and labels:
[1] = target: T1, Estrogen receptor (Mus musculus) (UniProt O08537+P19785); assay: Antiestrogenic activity in uterotrophic test in mice at 500 ug; assay type: functional
In short: (§1)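 Immature female NMRI mice, 20 days old (14.5 ± 1.2 g), randomly grouped 10 per group. Each received a daily sc injection for 3 days of 0.1 mL olive oil solution containing test compound, together with estrone to stimulate uterine growth. Uteri were removed 24 h after the last injection and weighed. Results are reported as % inhibition of the estrone-stimulated uterine weight gain, mean ± SD.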

[2] = target: T1, Estrogen receptor (Mus musculus); assay: Estrogenic activity in uterotrophic test in mice at 900 ug; assay type: functional
In short: (§2)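 Immature (20-day-old) female NMRI mice, 14.5 ± 1.2 g, randomized into groups of 10. Given the test compound sc daily for 3 days in 0.1 mL olive oil. Uteri removed 24 h after the last injection; uterine weight taken as the read-out, means ± SD. Dose in μg.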

Rattus norvegicus [3] = organism: Rattus norvegicus; assay: Percent change in DMBA-induced hormone-dependent mammary carcinoma tumor area at 9 mg after 28 days; assay type: functional
In short: (§3)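 DMBA-induced, hormone-dependent mammary adenocarcinoma in SD rats. Rats bearing at least one tumor >140 mm² were placed in groups of ten. Compound was given sc as a single dose (mg/kg) daily Monday–Thursday and a double dose on Friday. Tumors were counted at the start and as new tumors; responses were scored as complete remission (not palpable), partial remission (≥50% reduction), no change or progression. Tumor area and body weight were recorded as % change.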

MCF7 [4] = assay: Inhibition of estrogen receptor positive MCF-7 cell proliferation as cell number after 10 days at 10e-6 M; assay type: functional, Homo sapiens
In short: (§4)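 MCF-7 cells were grown in McCoy's 5a medium with fetal bovine serum stripped by DCC (0.5 h, 45 °C). Compounds were dissolved in ethanol (final ≤0.5%) and diluted in complete medium. Cells were seeded at 5×10^4 cells/plate. On day 10, three replicate plates per group were counted by Coulter counter, three counts per plate. Percent T/C = test/control. In a retest, compounds were given at 10^-7 M with 17β-estradiol at 10^-7 or 10^-8 M.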

Rattus norvegicus [5] = organism: Rattus norvegicus; assay: Percent unchanged tumor size of DMBA-induced hormone-dependent mammary carcinoma tumors in rats at 2.25 mg; assay type: functional
[6] = test system: Estrogen receptor (Bos taurus); assay: Displacement of [3H]estradiol from calf estrogen receptor
Rattus norvegicus [7] = organism: Rattus norvegicus; assay: Final number of DMBA-induced hormone-dependent mammary carcinoma tumors in rats at 9 mg; assay type: functional
In short: (§5)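 Sprague-Dawley rats carrying DMBA-induced, hormone-dependent mammary adenocarcinoma, at least one tumor >140 mm², were placed in groups of ten. Compounds were given sc, with doses in mg/kg: a single daily dose Monday to Thursday and a double dose on Friday. Ovariectomy served as a comparator group. New tumors arising during the test were counted.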

MCF7 [8] = assay: Inhibition of estrogen receptor positive MCF-7 cell proliferation as percent treated/control cell number after 10 days at 10e-7 M; assay type: functional, Homo sapiens; in short: as §4
Rattus norvegicus [9] = organism: Rattus norvegicus; assay: Final number of DMBA-induced hormone-dependent mammary carcinoma tumors in rats at 2.25 mg; assay type: functional; in short: as §5
MCF7 [10] = assay: Inhibition of estrogen receptor positive MCF-7 cell proliferation as percent treated/control cell number after 10 days at 10e-7 M and 10e-8 M 17-beta-estradiol; assay type: functional, Homo sapiens; in short: as §4
MCF7 [11] = assay: Inhibition of estrogen receptor positive MCF-7 cell proliferation as cell number after 10 days at 10e-7 M and 10e-8 M 17-beta-estradiol; assay type: functional, Homo sapiens; in short: as §4
[12] = target: T1, Estrogen receptor (Mus musculus); assay: Estrogenic activity in uterotrophic test in mice at 3 ug; assay type: functional
In short: (§6)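 Uterine growth stimulation in immature female NMRI mice, 20 days old (14.5 ± 1.2 g), 10 per group. Test compound in 0.1 mL olive oil was given sc daily for 3 days. Uteri were excised 24 h after the final injection and weighed. Effect is reported as mean ± SD.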

MCF7 [13] = assay: Inhibition of estrogen receptor positive MCF-7 cell proliferation as cell number after 10 days at 10e-7 M and 10e-7 M 17-beta-estradiol; assay type: functional, Homo sapiens; in short: as §4
Rattus norvegicus [14] = organism: Rattus norvegicus; assay: Partial remission of DMBA-induced hormone-dependent mammary carcinoma tumors in rats at 9 mg; assay type: functional; in short: as §3
Mus musculus [15] = organism: Mus musculus; assay: Vaginal cornification test in mice at 0 ug; predominant cellular component leucocytes (diestrus); assay type: functional, organism-based
In short: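 Female NMRI mice (~15 g) were ovariectomized; castration was confirmed at 10 days by leucocyte smears. Mice were primed with estradiol 3-benzoate 0.2 μg, and only responders showing estrus were kept. Groups of three received sc test compound in 0.1 mL olive oil daily for 3 days. Saline vaginal smears were taken 6, 24, 30, 48 and 54 h after the last dose and scored by Allen-Doisy.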

Rattus norvegicus [16] = organism: Rattus norvegicus; assay: Final number of DMBA-induced hormone-dependent mammary carcinoma tumors in rats at 4.5 mg; assay type: functional; in short: as §5
MCF7 [17] = assay: (§7) Inhibition of estrogen receptor positive MCF-7 cell proliferation as cell number after 10 days at 10e-7 M; assay type: functional, Homo sapiens; in short: as §4
MCF7 [18] = assay: Inhibition of estrogen receptor positive MCF-7 cell proliferation as percent treated/control cell number after 10 days at 10e-8 M; assay type: functional, Homo sapiens; in short: as §4
MCF7 [19] = assay: Inhibition of estrogen receptor positive MCF-7 cell proliferation as cell number after 10 days at 10e-8 M; assay type: functional, Homo sapiens; in short: as §4
[20] = target: T1, Estrogen receptor (Mus musculus); assay: Estrogenic activity in uterotrophic test in mice at 0 ug; assay type: functional; in short: as §6
MCF7 [21] = assay: Inhibition of estrogen receptor positive MCF-7 cell proliferation as percent treated/control cell number after 10 days at 10e-6 M; assay type: functional, Homo sapiens; in short: as §4
MCF7 [22] = assay: Inhibition of estrogen receptor positive MCF-7 cell proliferation as cell number after 10 days at 10e-9 M; assay type: functional, Homo sapiens; in short: as §4
MCF7 [23] = assay: Inhibition of estrogen receptor positive MCF-7 cell proliferation as percent treated/control cell number after 10 days at 10e-9 M; assay type: functional, Homo sapiens; in short: as §4
Mus musculus [24] = organism: Mus musculus; assay: Vaginal cornification test in mice at 0.1 ug; predominant cellular component leucocytes (diestrus); assay type: functional, organism-based
Rattus norvegicus [25] = organism: Rattus norvegicus; assay: Percent change in DMBA-induced hormone-dependent mammary carcinoma tumor area at 4.5 mg after 28 days; assay type: functional; in short: as §3
MCF7 [26] = assay: as §7; assay type: functional, Homo sapiens; in short: as §4; remark: listed apart in the source
MCF7 [27] = assay: Inhibition of estrogen receptor positive MCF-7 cell proliferation as percent treated/control cell number after 10 days at 10e-7 M with 10e-7 M 17-beta-estradiol; assay type: functional, Homo sapiens; in short: as §4
Rattus norvegicus [28] = organism: Rattus norvegicus; assay: Partial remission of DMBA-induced hormone-dependent mammary carcinoma tumors in rats at 4.5 mg; assay type: functional; in short: as §3
[29] = target: T1, Estrogen receptor (Mus musculus); assay: Estrogenic activity in uterotrophic test in mice at 80 ug (experiment 2); assay type: functional; in short: as §2
Rattus norvegicus [30] = organism: Rattus norvegicus; assay: Percent unchanged tumor size of DMBA-induced hormone-dependent mammary carcinoma tumors in rats at 1 mg; assay type: functional
Rattus norvegicus [31] = organism: Rattus norvegicus; assay: Progression of DMBA-induced hormone-dependent mammary carcinoma tumors in rats at 4 mg; assay type: functional
[32] = target: T1, Estrogen receptor (Mus musculus); assay: Antiestrogenic activity in uterotrophic test in mice at 0 ug (experiment 2); assay type: functional; in short: as §1
Rattus norvegicus [33] = organism: Rattus norvegicus; assay: Percent change in body weight DMBA-induced hormone-dependent mammary carcinoma tumors in rats at 18 mg for 7 days; assay type: functional; conditions: in the assay text read “at 1 mg” for “at 18 mg”; in short: as §3
Rattus norvegicus [34] = organism: Rattus norvegicus; assay: Final number of DMBA-induced hormone-dependent mammary carcinoma tumors in rats at 2 mg; assay type: functional; in short: as §5
Rattus norvegicus [35] = organism: Rattus norvegicus; assay: Progression of DMBA-induced hormone-dependent mammary carcinoma tumors in rats at 1 mg; assay type: functional
[36] = target: T1, Estrogen receptor (Mus musculus); assay: Estrogenic activity in uterotrophic test in mice at 0 ug (experiment 1); assay type: functional; in short: as §6
Rattus norvegicus [37] = organism: Rattus norvegicus; assay: Initial tumor number of DMBA-induced hormone-dependent mammary carcinoma in rats at 2 mg; assay type: functional; in short: as §3

T1 sequence (O08537 whole entry, looked up): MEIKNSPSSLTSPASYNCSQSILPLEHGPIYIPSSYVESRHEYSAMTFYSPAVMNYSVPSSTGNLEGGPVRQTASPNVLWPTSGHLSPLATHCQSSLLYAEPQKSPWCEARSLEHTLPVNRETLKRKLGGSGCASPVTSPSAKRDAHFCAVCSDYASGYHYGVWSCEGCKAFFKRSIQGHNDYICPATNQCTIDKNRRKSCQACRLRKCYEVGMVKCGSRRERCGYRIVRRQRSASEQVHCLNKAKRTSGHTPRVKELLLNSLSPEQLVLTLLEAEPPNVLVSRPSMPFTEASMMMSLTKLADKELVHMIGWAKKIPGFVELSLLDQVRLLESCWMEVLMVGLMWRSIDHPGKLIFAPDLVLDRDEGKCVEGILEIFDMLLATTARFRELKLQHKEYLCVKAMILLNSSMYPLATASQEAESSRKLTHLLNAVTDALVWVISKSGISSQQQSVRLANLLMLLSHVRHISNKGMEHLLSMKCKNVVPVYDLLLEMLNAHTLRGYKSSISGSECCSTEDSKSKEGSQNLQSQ
T1 sequence (P19785 whole entry, looked up): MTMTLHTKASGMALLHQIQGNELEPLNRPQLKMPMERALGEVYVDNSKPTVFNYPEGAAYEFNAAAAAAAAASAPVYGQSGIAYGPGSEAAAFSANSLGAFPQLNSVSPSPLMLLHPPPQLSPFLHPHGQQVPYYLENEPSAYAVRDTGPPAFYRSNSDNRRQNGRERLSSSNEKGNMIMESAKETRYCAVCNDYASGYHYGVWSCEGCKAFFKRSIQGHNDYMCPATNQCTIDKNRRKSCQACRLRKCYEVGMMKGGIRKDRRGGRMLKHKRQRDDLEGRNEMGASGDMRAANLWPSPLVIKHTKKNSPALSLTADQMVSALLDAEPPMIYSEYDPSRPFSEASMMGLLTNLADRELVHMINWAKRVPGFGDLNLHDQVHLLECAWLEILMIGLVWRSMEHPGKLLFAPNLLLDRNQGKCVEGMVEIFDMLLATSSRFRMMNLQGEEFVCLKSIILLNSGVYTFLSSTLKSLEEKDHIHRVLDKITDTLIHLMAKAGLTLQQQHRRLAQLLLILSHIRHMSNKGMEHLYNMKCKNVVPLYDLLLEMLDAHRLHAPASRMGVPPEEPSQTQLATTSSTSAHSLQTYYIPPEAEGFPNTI

SMILES	Cell number (MCF7 [4])	Ka [6] [M⁻¹]	T/C (MCF7 [8])	T/C (MCF7 [10]) [%]	Cell number (MCF7 [11])	Activity (Mus musculus [15])	Cell number (MCF7 [17])	T/C (MCF7 [18]) [%]	Cell number (MCF7 [19])	T/C (MCF7 [21]) [%]	Cell number (MCF7 [22])	T/C (MCF7 [23]) [%]	Cell number (MCF7 [26])	T/C (MCF7 [27]) [%]	other results
CCCC(c1cccc(O)c1)C(CCC)c1cccc(O)c1 (stereo unspecified)	23300	9.1e+07	66% and 68%	93	6100	inactive	4300	78	34300	53	30700	71	29700	84	Effect [1]: 23.9; Effect [2]: 28.7; Change (Rattus norvegicus [3]): -24%; Tumors (Rattus norvegicus [5]): 13%; No. of tumors (Rattus norvegicus [7]): 1; No. of tumors (Rattus norvegicus [9]): 17; Effect [12]: 13.6; Cell number (MCF7 [13]): 5600; Tumors (Rattus norvegicus [14]): 22%; No. of tumors (Rattus norvegicus [16]): 6; Effect [20]: 11.4; Activity (Mus musculus [24]): inactive; Change (Rattus norvegicus [25]): 109%; Tumors (Rattus norvegicus [28]): 14%
CCC(c1cccc(O)c1)C(CC)c1cccc(O)c1 (stereo in doubt; 20)	11900	2e+08	70% and 63%	78	5100	inactive	4700	64	27900	27	32100	73	27700	84	Effect [29]: 30.5; Tumors (Rattus norvegicus [30]): 35%; Tumors (Rattus norvegicus [31]): 10%; Effect [32]: 10; Change (Rattus norvegicus [33]): -1.6%; No. of tumors (Rattus norvegicus [34]): 23; Tumors (Rattus norvegicus [35]): 29%; Effect [36]: 10.7; No. of tumors (Rattus norvegicus [37]): 30
